Experiment: Toxicity liver stage against HepG2, at 10uM
Type: cell-based
Set-up: test concentration 10 uM, cell line HepG2-A16-CD81EGFP
Details: human, HepG2-A16-CD81EGFP cells; read-out: INHIBITION
Procedure, shortened: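 Uninfected HepG2-A16-CD81EGFP cells, 3 × 10^3 per well, 1536-well, plated on prespotted compound at 10 μM final, parasite-free screening media added to match infected plates; puromycin 10 μM positive, DMSO 0.5% negative; run in parallel with 48 h PbLuc assay at 37 °C, 5% CO2; viability by CellTiter-Glo luminescence, normalized to controls.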

Compound	cytotoxicity at 10 µM
CCN1CCC(CNC(=O)NCc2cc(-c3ccc(C)cc3)no2)C1 (configuration not stated)	-12.3%
COc1nc2c(cc1C(=O)NCCc1nc3ccccc3s1)CCC2	5.79%
Cc1cccc(NC(=O)CN(C)C(=O)c2scnc2C)n1	-3.79%
COc1c(C2CCCN2C(=O)c2csc(C(C)C)n2)c(C)nn1C (configuration not stated)	-8.26%
O=C(c1ccccc1Cl)N1CCN(CCc2ccccn2)CC1	5.75%
CCn1cc(Cn2cc(-c3cccc(C(C)N(C)C)c3)nn2)cn1 (configuration not stated)	-6.97%
COc1ncccc1CNC(=O)N1CCCC1c1ccsc1 (configuration not stated)	-15.9%
OCCN1CCC(CNCc2cn(-c3ccccc3)nn2)CC1	0.03%
Cc1ccc(C2(CN3CCCC3)CCNCC2)nc1	-12.8%
COc1ccc2cc(CNc3c(C)nn(C(C)C)c3C)ccc2c1	-56.6%
CN(CC1CCOC1)S(=O)(=O)c1cccc(C(=O)N2CCCCCC2)c1 (configuration not stated)	-0.825%
Cc1cc(C(=O)N(CC2CCCO2)c2ccncc2)c(C)o1 (configuration not stated)	-8.97%
CC(=O)N1CCC(N2CCC(c3nc(C)cc(C)n3)C2)CC1 (configuration not stated)	-7.87%
Cc1cc(NC(=O)c2ccc(N3CCOCC3)cc2)[nH]n1	-28.5%
Cc1c(C(C)NC2CCCC2)cnn1-c1ccc(F)cc1F (configuration not stated)	4.91%
CCC(O)CN1CCN(C(=O)c2cnn(-c3ccccc3F)c2)CC1 (configuration not stated)	-3.69%
O=C(COc1cccc2c1CCC2=O)NCC(F)(F)F	-8.74%
CS(=O)(=O)N1CCC(CNC(=O)c2cnccn2)CC1	0.503%
COCCN1CC(Nc2nc(C(C)C)nc3c2cnn3C)CC1=O (configuration not stated)	-1.52%
CC(C)(C)OC(=O)N1CSC[C@@H]1C(=O)NCc1ccsc1	8.77%
CC(C)C(=O)N1CCC(c2nc3ccccn3c2NC(C)(C)C)CC1	5.86%

Compound	cytotoxicity at 10 µM
O=C(Cc1cccs1)N1CCC(O)(CN2CCc3ccccc3C2)C1 (configuration not stated)	-1.47%
Cc1nn(-c2ccccc2)nc1C(=O)NCC(c1ccsc1)N(C)C (configuration not stated)	-22.3%
COc1cc(CN(C)C(=O)NCC(=O)NC(C)C)ccc1SC	-15.5%
CNC(=O)C1=NOC2(CCN(Cc3nccs3)C2)C1 (configuration not stated)	-73.4%
O=C(NCCCn1nc2ccccn2c1=O)Nc1ccccc1	-13.6%
Cn1ccnc1CN1CCCC(Cc2ccnc3ccncc23)CC1 (configuration not stated)	-0.751%
Cc1nccn1-c1ccc(NC(=O)C2CCCN2CC2CC2)cc1 (configuration not stated)	-14%
Cc1nc(CN2CCN(S(=O)(=O)N3CCCCC3)CC2)oc1C	3.64%
Cc1cccc(N2CCOCC3(C2)CN(c2cnn(C)c2)C(=O)CO3)n1 (configuration not stated)	-0.136%
CSC(C)(C)CNC(=O)NC(c1nnc2n1CCC2)C(C)C (configuration not stated)	-19.9%
CN1CCN(C(=O)c2ccnc(N3CCOC(C(F)(F)F)C3)c2)CC1 (configuration not stated)	-11.4%
CC(C)=CCN1CCN(Cc2nccn2C)[C@H]2CS(=O)(=O)C[C@H]21	-2.76%
COCCO[C@H]1COCCN(Cc2ccc(OC)cc2)C1	9.71%
COCCN1CCN(C=C2NN=C(c3occc3C)O2)CC1	-49.4%
O=C(C1CC=CC1)N1CCC2(CCC(=O)N2Cc2cccc(F)c2)CC1	-3.2%
CN(C)Cc1ccc(N2CCN(CCOCC(F)(F)F)CC2)nc1	1.25%
c1cc(CN2CCCC3(COCCN(Cc4c[nH]nn4)C3)C2)cs1 (configuration not stated)	8.59%
CC(C)c1n[nH]c(C(=O)Nc2ccccn2)c1Br	-31.7%
O=C(O)c1ccc(S(=O)(=O)Nc2cnn(CC(F)(F)F)c2)cc1	-7.52%
COCCC1CCN(CC(C)n2cnc3ccccc32)CC1 (configuration not stated)	6.67%
CNc1cc(C)nc(C2COCCN2CCOc2ccc(F)cc2)n1 (configuration not stated)	3.18%

Compound	cytotoxicity at 10 µM
CC(CNC(=O)CCc1ccco1)N1CCc2sccc2C1 (configuration not stated)	4.35%
CCc1[nH]ncc1C(=O)N1CCCC(n2cncn2)C1 (configuration not stated)	-18.9%
CS(=O)(=O)c1cc(C(=O)NS(=O)(=O)Cc2ccc(F)cc2)ccc1Cl	-3.38%
CC1CCCN(CCNC(=O)c2cncnc2C(C)C)C1 (configuration not stated)	-10.6%
Cc1ccc(NC(=O)NCC(c2cnn(C)c2)N(C)C)c(C)c1 (configuration not stated)	-0.538%
Cc1ncsc1CN1C[C@H](C(=O)NCC2CC2)[C@@H]2CCO[C@@H]2C1	-3.17%
Cn1ncc2c(=O)[nH]c(CN3CCCC3c3ccsc3)nc21 (configuration not stated)	-18%
Cn1cc(CN2CCn3cnc(COCC4CC4)c3C2)cn1	3.71%
Cc1ccc(-c2cc(C(=O)NCCN3CCOCC3)n[nH]2)s1	-6.45%
CC(=O)N1CCCn2nc(CNc3cc(C)ncn3)cc2C1	5.19%
Nc1nccc(C2CCN(CC3CC3)C2)n1 (configuration not stated)	8.54%
Cc1nc(C2CCCN2CC(=O)NCCc2ccc(Cl)cc2)no1 (configuration not stated)	8.52%
O=C(NCCNc1ccc(C(F)(F)F)cn1)c1cncc(Br)c1	2.24%
CC(C)c1n[nH]c(C(=O)Nc2ccncc2)c1Br	12.6%
Cc1ccc(CN2C[C@@H]3CCN(Cc4cccnc4)C(=O)[C@H]3C2)s1	0.434%
CS(=O)(=O)N1CCN(C(=O)c2[nH]c3ccc(Cl)cc3c2Cl)CC1	24.6%
CCC(C)N(Cc1cnc(NC(C)C)nc1)Cc1ccsc1 (configuration not stated)	3.84%
COC(=O)CC(NC(=O)c1cccc(N2CCCC2=O)c1)C(=O)OC (configuration not stated)	-55.6%
C=c1ccoc1=C1NN=C(CNCCn2cccn2)O1	-5.02%
Cn1ccc(C(=O)Nc2nc(-c3ccc4c(c3)CCO4)cs2)cc1=O	-9.46%
COc1cccc(C(CO)NC(=O)Cc2cccc(C)c2)c1 (configuration not stated)	4.53%

Compound	cytotoxicity at 10 µM
COc1ccc(S(=O)(=O)N2CCC(S(C)(=O)=O)CC2)cc1C	2.4%
CC(=O)N1CCc2[nH]cnc2C12CCN(C(=O)CCn1cccn1)CC2	5.71%
Cc1cccc(OC2CN(C(=O)C3CC(=O)N(C(C)(C)C)C3)C2)c1 (configuration not stated)	4.4%
Cc1ccc(-n2cc(CN3CCN(C)[C@@H]4CS(=O)(=O)C[C@@H]43)cn2)cc1	-8.67%
C[C@H](CCO)NS(=O)(=O)c1ccc(Br)cn1	-8.63%
Cc1cc(NCCc2nnc(N)s2)nc(-c2cccnc2)n1	-5.44%
Cc1ccc(N2CCCC3(COCCN(c4ncccn4)C3)C2)nn1 (configuration not stated)	-131%
COc1ccc(COCC(O)CNC(=O)c2cccc(OC)c2)cc1 (configuration not stated)	-9.05%
Cc1ccc2c(c1)C1(CCN(S(C)(=O)=O)CC1)CN2C(=O)N(C)C	-121%
c1coc(COCc2ncn3c2CN(Cc2cccs2)CCC3)c1	-76.2%
COCCn1ccc(=O)c(OCC(=O)Nc2ccc(Br)cc2)c1C	0.185%
CCOC(=O)C1CN(S(=O)(=O)CC)Cc2ncn(CC)c21 (configuration not stated)	6.83%
CC(C)OC(=O)N1CCCC(c2nccn2Cc2ccncc2)C1 (configuration not stated)	4.56%
CN(CCNS(C)(=O)=O)C(=O)c1ccc(Cl)c(Cl)c1	-52.4%
CCC(NC1CCN(C(=O)c2ccccc2)CC1)c1cccs1 (configuration not stated)	-2.62%
Cc1noc(C)c1-c1ccc(C2CCCN2C(=O)c2ccncn2)nc1 (configuration not stated)	-4.45%
CNC(=O)CC1c2cccnc2C(=O)N1Cc1ccccc1 (configuration not stated)	-2.51%
CCc1cnc(CNC(=O)N2CCCC(C(=O)NC)C2)s1 (configuration not stated)	19.8%
CCN(CC)Cc1cc(C(=O)N2CCCC(O)(CO)C2)c(C)o1 (configuration not stated)	7.87%

Reference: ChEMBL document CHEMBL4513216, “Probing the Open Global Health Chemical Diversity Library for Multistage-Active Starting Points for Next-Generation Antimalarials” (ACS Infect Dis, 2020)
